# pIC50: −log10 of the molar value.
# Columns and labels:
# K562 [1] = experiment: Induction of cell cycle arrest in human K562 cells assessed as accumulation at G2 phase at 1 uM after 48 hrs by propidium iodide staining based flow cytometric analysis (reference value: 10.96 to 12.03%); format: functional
# HepG2 [2] = experiment: Antiproliferative activity against human HepG2 cells assessed as reduction in cell viability after 72 hrs by MTT assay; settings: HepG2, 72 h
# K562 [3] = experiment: Induction of cell cycle arrest in human K562 cells assessed as accumulation at S phase at 0.5 uM after 48 hrs by propidium iodide staining based flow cytometric analysis (reference value: 44.73 to 45.96%); format: functional
# HepG2 [4] = experiment: Induction of cell cycle arrest in human HepG2 cells assessed as accumulation at G1 phase at 0.5 uM after 48 hrs by propidium iodide staining based flow cytometric analysis (reference value: 49.46 to 50.3%); format: functional
# In short: (§1)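 HepG2 cells were treated with 0, 0.50, 1.0 or 2.0 test agent for 48 h. Cells were washed in cold PBS and fixed in 70% ethanol at −20 °C overnight. DNA-content distribution was measured by flow cytometry. Mean ± SD, three independent experiments.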
# HepG2 [5] = experiment: Induction of cell cycle arrest in human HepG2 cells assessed as accumulation at S phase at 1 uM after 48 hrs by propidium iodide staining based flow cytometric analysis (reference value: 33.22 to 33.58%); format: functional
# K562 [6] = experiment: Induction of cell cycle arrest in human K562 cells assessed as accumulation at G1 phase at 2 uM after 48 hrs by propidium iodide staining based flow cytometric analysis (reference value: 43.24 to 43.37%); format: functional
# K562 [7] = experiment: Induction of cell cycle arrest in human K562 cells assessed as accumulation at S phase at 2 uM after 48 hrs by propidium iodide staining based flow cytometric analysis (reference value: 44.73 to 45.96%); format: functional
# K562 [8] = experiment: Induction of cell cycle arrest in human K562 cells assessed as accumulation at G1 phase at 0.5 uM after 48 hrs by propidium iodide staining based flow cytometric analysis (reference value: 43.24 to 43.37%); format: functional
# HepG2 [9] = experiment: Induction of cell cycle arrest in human HepG2 cells assessed as accumulation at G2 phase at 2 uM after 48 hrs by propidium iodide staining based flow cytometric analysis (reference value: 16.48 to 16.97%); format: functional
# HepG2 [10] = experiment: Induction of cell cycle arrest in human HepG2 cells assessed as accumulation at S phase at 2 uM after 48 hrs by propidium iodide staining based flow cytometric analysis (reference value: 33.22 to 33.58%); format: functional
# HepG2 [11] = experiment: Induction of cell cycle arrest in human HepG2 cells assessed as accumulation at G2 phase at 1 uM after 48 hrs by propidium iodide staining based flow cytometric analysis (reference value: 16.48 to 16.97%); format: functional; in short: as §1
# HCT-116 = experiment: Antiproliferative activity against human HCT-116 cells assessed as reduction in cell viability after 72 hrs by MTT assay; settings: HCT-116, 72 h
# K562 [12] = experiment: Induction of cell cycle arrest in human K562 cells assessed as accumulation at G2 phase at 0.5 uM after 48 hrs by propidium iodide staining based flow cytometric analysis (reference value: 10.96 to 12.03%); format: functional
# L02 = experiment: Cytotoxicity against human L02 cells assessed as cell viability after 72 hrs by MTT assay; settings: L02, 72 h
# K562 [13] = experiment: Induction of cell cycle arrest in human K562 cells assessed as accumulation at S phase at 1 uM after 48 hrs by propidium iodide staining based flow cytometric analysis (reference value: 44.73 to 45.96%); format: functional
# [14] = Cytotoxicity against human PBMC cells assessed as cell viability after 72 hrs by MTT assay
# MCF7 = experiment: Antiproliferative activity against human MCF7 cells assessed as reduction in cell viability after 72 hrs by MTT assay; settings: MCF7, 72 h
# HepG2 [15] = experiment: Induction of cell cycle arrest in human HepG2 cells assessed as accumulation at G2 phase at 0.5 uM after 48 hrs by propidium iodide staining based flow cytometric analysis (reference value: 16.48 to 16.97%); format: functional; in short: as §1
# K562 [16] = experiment: Induction of cell cycle arrest in human K562 cells assessed as accumulation at G2 phase at 2 uM after 48 hrs by propidium iodide staining based flow cytometric analysis (reference value: 10.96 to 12.03%); format: functional
# K562 [17] = experiment: Induction of cell cycle arrest in human K562 cells assessed as accumulation at G1 phase at 1 uM after 48 hrs by propidium iodide staining based flow cytometric analysis (reference value: 43.24 to 43.37%); format: functional
# HepG2 [18] = experiment: Induction of cell cycle arrest in human HepG2 cells assessed as accumulation at G1 phase at 1 uM after 48 hrs by propidium iodide staining based flow cytometric analysis (reference value: 49.46 to 50.3%); format: functional; in short: as §1
# HepG2 [19] = experiment: Induction of cell cycle arrest in human HepG2 cells assessed as accumulation at G1 phase at 2 uM after 48 hrs by propidium iodide staining based flow cytometric analysis (reference value: 49.46 to 50.3%); format: functional; in short: as §1
# HepG2 [20] = experiment: Induction of cell cycle arrest in human HepG2 cells assessed as accumulation at S phase at 0.5 uM after 48 hrs by propidium iodide staining based flow cytometric analysis (reference value: 33.22 to 33.58%); format: functional
# B16 = experiment: Antiproliferative activity against mouse B16 cells assessed as reduction in cell viability after 72 hrs by MTT assay; settings: B16, 72 h
smiles,measurement,setting,value
C=C1C(=O)[C@]23[C@H](O)[C@H]1CC[C@H]2[C@@]12CO[C@]3(O)[C@@H](O)[C@@H]1C(C)(C)CC[C@@H]2O [ORIDONIN],Activity,K562 [1],5.79%
same,pIC50,HepG2 [2],5.05
same,Activity,K562 [3],44.1%
same,Activity,HepG2 [4],57.11%
same,Activity,HepG2 [5],27.54%
same,Activity,K562 [6],60.6%
same,Activity,K562 [7],32.78%
same,Activity,K562 [8],46.09%
same,Activity,HepG2 [9],5.8%
same,Activity,HepG2 [10],26.2%
same,Activity,HepG2 [11],10.54%
same,pIC50,HCT-116,4.93
same,Activity,K562 [12],9.81%
same,pIC50,L02,4.67
same,Activity,K562 [13],38.54%
same,pIC50,[14],< 4.30
same,pIC50,MCF7,4.86
same,Activity,HepG2 [15],13.25%
same,Activity,K562 [16],6.62%
same,Activity,K562 [17],55.67%
same,Activity,HepG2 [18],61.88%
same,Activity,HepG2 [19],68%
same,Activity,HepG2 [20],29.64%
same,pIC50,B16,4.60
